Reference: PMC4792293 (RSC advances, 2015)
Where two headings read alike, the source gives them in different places.

Legend:
[1] = biological target: T1, α-Glucosidase (EC 3.2.1.20) from Saccharomyces cerevisiae (Saccharomyces cerevisiae, UniProt P53341); experiment: α-glucosidase inhibitory assay; assay type: biochemical
[2] = biological target: T1, α-Glucosidase (EC 3.2.1.20) from Saccharomyces cerevisiae; experiment: Kinetics of α-glucosidase inhibition; assay type: biochemical; details: Lineweaver-Burk plots, ligand 2 – 250 μM
Procedure, shortened: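 Two inhibitor concentrations within 2–250 μM were tested against p-nitrophenyl-α-D-glucopyranoside at 1–1000 μM in 50 mM phosphate, pH 6.8. Enzyme and inhibitor were pre-incubated for 30 min, at room temperature per the methods but at 37 °C per the figure legend. Substrate was then added, reacted 60 s at room temperature and read at 405 nm. Inhibition type was assigned from double-reciprocal plots.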

α-glucosidase [3] = biological target: T2, α-glucosidase (Saccharomyces cerevisiae, UniProt P53341); experiment: Isothermal titration calorimetry; assay type: binding; details: for ITC titration peaks: ligand concentrations 1 – 4 mM; for binding constants (Ka) / ΔG / Ka / ΔH / ΔS / N [GCGs/α-glucosidase] (ligand:enzyme ratio): ITC
T2 sequence (P53341 whole entry): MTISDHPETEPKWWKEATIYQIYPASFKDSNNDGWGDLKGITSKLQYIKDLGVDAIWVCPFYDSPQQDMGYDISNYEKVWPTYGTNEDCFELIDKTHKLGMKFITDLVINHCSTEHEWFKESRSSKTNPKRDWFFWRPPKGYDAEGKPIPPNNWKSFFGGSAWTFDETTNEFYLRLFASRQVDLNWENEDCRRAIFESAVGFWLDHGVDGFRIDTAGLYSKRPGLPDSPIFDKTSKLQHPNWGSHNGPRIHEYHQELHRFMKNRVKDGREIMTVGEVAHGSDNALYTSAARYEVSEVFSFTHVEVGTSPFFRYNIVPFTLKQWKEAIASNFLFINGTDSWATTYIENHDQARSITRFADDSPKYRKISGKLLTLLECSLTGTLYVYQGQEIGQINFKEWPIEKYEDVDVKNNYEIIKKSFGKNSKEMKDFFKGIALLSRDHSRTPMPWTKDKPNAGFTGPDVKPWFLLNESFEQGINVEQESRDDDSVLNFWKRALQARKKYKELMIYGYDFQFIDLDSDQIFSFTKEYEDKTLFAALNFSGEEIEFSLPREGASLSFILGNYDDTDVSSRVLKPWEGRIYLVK
Procedure, shortened: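 Test compound (1–4 mM) was titrated into α-glucosidase (0.026–0.031 mM) in the cell, both in 100 mM phosphate, pH 7.0, and degassed 20 min under vacuum. Titration used 17 injections at 240 s intervals, 25 °C, with stirring at 310 rpm. Blanks were buffer into buffer and compound into buffer. Data were fit by nonlinear regression to a single-site binding model.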

α-glucosidase [4] = biological target: T2, α-glucosidase; experiment: Circular dichroism; assay type: binding; details: α-glucosidase 2 μM; for β-Turns %: control 14.3; for β-Fold %: control 21.9; for Unordered %: control 26.9; for α-Helix %: control 36.3
Procedure, shortened: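 Far-UV CD spectra (190–240 nm) at 25 °C. Yeast α-glucosidase at 2 μM was co-incubated with test compound at 0–80 μM for 20 min at 37 °C in 0.1 M sodium phosphate, pH 6.8, in a 1.0 mm path-length cell. Spectra were blank-subtracted against buffer, noise-reduced and smoothed. Secondary-structure fractions were estimated with the DichroWeb server.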

α-glucosidase [5] = details: cited from earlier work
[6] = yeast α-glucosidase, pNPG, pH 6.9, 25 °C, mean ± S.D. from three independent experiments

T1 sequence (P53341 whole entry): as above

## O=C(OC[C@H]1OC[C@H](OC(=O)c2cc(O)c(O)c(O)c2)[C@@H](O)[C@@H]1O)c1cc(O)c(O)c(O)c1 [ginnalin A]
[1]
  IC50: 216 ± 3.19 µM
[2]
  Type of inhibition: noncompetitive
α-glucosidase [3]
  ITC titration peaks: too weak to yield thermodynamic parameters
α-glucosidase [4]; ligand 40 μM
  β-Turns %: 11.5%
  β-Fold %: 22.7%
  Unordered %: 27.8%
  α-Helix %: 37.8%
α-glucosidase [4]; ligand 80 μM
  β-Turns %: 15.8%
  β-Fold %: 22.5%
  Unordered %: 27.7%
  α-Helix %: 33.5%

## maplexin F
[1]; [6]
  IC50: 13.7 ± 0.87 µM
[2]
  Type of inhibition: noncompetitive
α-glucosidase [3]
  binding constants (Ka): 28500 mol⁻¹
  ΔG: -6.09 kcal/mol
α-glucosidase [3]; 25 °C, phosphate buffer pH 7.0
  Ka: 2.85 10^4 mol^−1
  ΔG: -1.46 kcal/mol
  ΔH: -2.452 kcal/mol
  ΔS: 14.06 J mol^−1 K^−1
α-glucosidase [3]; 25 °C, phosphate buffer pH 7.0, listed as MF
  N [GCGs/α-glucosidase] (ligand:enzyme ratio): 1.01
α-glucosidase [4]; ligand 20 μM
  β-Turns %: 15.6%
  β-Fold %: 24.7%
  Unordered %: 28.4%
  α-Helix %: 30.7%
α-glucosidase [4]; ligand 40 μM
  β-Turns %: 16.6%
  β-Fold %: 22.7%
  Unordered %: 28.9%
  α-Helix %: 31.2%

## O=C(OC[C@H]1OC[C@H](O)[C@@H](O)[C@@H]1O)c1cc(O)c(O)c(O)c1 [ginnalin B]
[1]
  IC50: > 1000 µM
α-glucosidase [3]
  ITC titration peaks: too weak to yield thermodynamic parameters

## O=C(OC[C@H]1OC[C@H](OC(=O)c2cc(O)c(O)c(O)c2)[C@@H](OC(=O)c2cc(O)c(O)c(O)c2)[C@@H]1OC(=O)c1cc(O)c(O)c(O)c1)c1cc(O)c(O)c(O)c1 [maplexin J]
[1]; [6]
  IC50: 4.27 ± 0.13 µM
[1]; α-glucosidase inhibition
  potency relative to maplexins E and F: three times more potent than maplexins E and F
[2]
  Type of inhibition: noncompetitive
α-glucosidase [3]
  binding constants (Ka): 42200 mol⁻¹
  ΔG: -6.31 kcal/mol
α-glucosidase [3]; 25 °C, phosphate buffer pH 7.0
  Ka: 4.22 10^4 mol^−1
  ΔG: -1.51 kcal/mol
  ΔH: -6.016 kcal/mol
  ΔS: 63.31 J mol^−1 K^−1
α-glucosidase [3]; 25 °C, phosphate buffer pH 7.0, listed as MJ
  N [GCGs/α-glucosidase] (ligand:enzyme ratio): 1.01
α-glucosidase [4]; ligand 20 μM
  β-Turns %: 20.4%
  β-Fold %: 21.1%
  Unordered %: 26.4%
  α-Helix %: 31.8%
α-glucosidase [4]; ligand 40 μM
  β-Turns %: 19.1%
  β-Fold %: 24.4%
  Unordered %: 25.3%
  α-Helix %: 30.7%

## O=C(O[C@H]1CO[C@H](CO)[C@@H](O)[C@@H]1O)c1cc(O)c(O)c(O)c1 [ginnalin C]
[1]
  IC50: > 1000 µM
α-glucosidase [3]
  ITC titration peaks: too weak to yield thermodynamic parameters

## O=C(OC[C@H]1O[C@@H](OC(=O)c2cc(O)c(O)c(O)c2)[C@H](OC(=O)c2cc(O)c(O)c(O)c2)[C@@H](OC(=O)c2cc(O)c(O)c(O)c2)[C@@H]1OC(=O)c1cc(O)c(O)c(O)c1)c1cc(O)c(O)c(O)c1 [PGG, pentagalloyl glucose]
α-glucosidase [5]
  Type of inhibition: noncompetitive α-glucosidase inhibitor

## C[C@H]1O[C@H](O[C@H]2[C@H](O)[C@@H](O)[C@@H](O[C@H]3[C@H](O)[C@@H](O)C(O)O[C@@H]3CO)O[C@@H]2CO)[C@H](O)[C@@H](O)[C@@H]1N[C@H]1C=C(CO)[C@@H](O)[C@H](O)[C@H]1O (stereo partly shown) [acarbose]
α-glucosidase [5]; positive control
  Type of inhibition: competitive inhibitor
